# High-throughput results from PubChem BioAssay.
# Ba/F3 V617F tox: reduced viability of JAK2V617F-dependent Ba/F3 cells, primary screen, JAK2V617F inhibitor project, cell-based, Ba/F3 EpoR-JAK2V617F, luminescence | ATP luminescence | inhibition, % at 5.6 µM | hit rate 1.1% among 220,000 | AID 1446, 2008;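 active = inhibition above the campaign mean plus 3 SD over all tested compounds, cut at about 24% in these data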;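 note: cytokine-independent growth of Ba/F3 cells driven by EpoR plus mutant JAK2; 0% = DMSO-treated cells and 100% = JAK inhibitor I control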
# APP transl inh: inhibitors of APP translation via 5'UTR reporter, primary screen, APP 5'UTR luciferase, SH-SY5Y cells. SH-SY5Y APP 5'UTR-luciferase reporter, luminescence. inhibition, % at 2 µM. hit rate 0.82% among 190,000;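 active = inhibition above a set limit, derived from the sample mean plus 3 SD, cut at about 45% in these data; inconclusive = one replicate passes the limit while the other fails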
# IEC-6 cytotox: cytotoxicity in IEC-6 intestinal epithelial cells, primary screen, cytotoxicity control for KLF5 inhibitor project, cell-based, luminescence. inhibition, % at 5 µM. AID 1825, 2009. hit rate 0.78% among 290,000. IEC-6 cytotoxicity, luminescence viability; in the data active = inhibition above about 22%;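 note: 0% = plate median of test compound wells and 100% = cytotoxic reference compound wells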
# BaF3 tox: parental Ba/F3 cell viability inhibition, counter-screen for JAK2V617F inhibitor project, murine pro-B, CellTiter-Glo luminescence; inhibition, % at 5.6 µM; AID 1486, 2009; CellTiter-Glo ATP luminescence; hit rate 1.1% among 220,000;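 active = inhibition above a per-campaign cutoff, the mean inhibition of all tested compounds plus 3 SD, cut at about 27% in these data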;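 note: 0% = DMSO wells and 100% = JAK Inhibitor I control wells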
# MT stabilizer: microtubule stabilizers in HeLa cells, primary screen, imaging, high-content imaging. HeLa tubulin immunostaining HCS, 24 h; share of cells brighter than vehicle mean+2SD. % tubulin-high responders, % at 10 µM. hit rate 0.83% among 200,000. AID 2205, 2009;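 active = plate Z-score above 3 for both tubulin-high and condensed-nucleus cell shares, with cell loss under 80%, at 10 µM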;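 note: anti alpha tubulin signal scored within the nucleus-defined area of each cell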
# b-catenin transl: modulators of beta-catenin nuclear translocation, primary screen, imaging, HeLa cells, immunofluorescence, high-content | nuclear translocation activity, % at 5 µM | hit rate 0.3% among 190,000 | AID 1665, 2009;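 active = nuclear translocation activity above 50% at 5 µM, with a well cell count of 50 or more; inconclusive = wells under 50 cells across six images, flagged as toxic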;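 note: per-cell ratio of nuclear to cytoplasmic median beta-catenin stain intensity; plate controls were DMSO negative control for no effect and GSK-3 inhibitor IX positive control for full effect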
#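 assay system = human HeLa cells, endogenous beta-catenin | times = compound treatment 24 h, 37°C, 5% CO2 | detection = Anti-beta-catenin immunofluorescence on PFA-fixed, Triton-permeabilized cells, DAPI nuclei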
# The depositor's hits bear a star; u = inconclusive; x = no result given. The list is not random: actives were taken first. Their share in the collection is about 2.2%.
SMILES,Ba/F3 V617F tox,APP transl inh,IEC-6 cytotox,BaF3 tox,MT stabilizer,b-catenin transl
c1cc2c(cc1C1=NNC(=NC3CC3)SC1)OCCO2,9.1,51.0*,4.0,11.7,2.4,2.1
CC(C)(C)NC(=O)c1ccccc1NC(=O)C1CC(=O)N(C2CCCCC2)C1 (centres undefined),x,x,-8.7,x,x,x
CCc1c(C)c(C#N)c2nc3ccccc3n2c1Cl,-5.6,95.0*,-5.7,-2.9,8.9,-2.2
COc1ccc(NC(=O)c2cccc(Oc3ccc([N+](=O)[O-])cc3Cl)c2)cc1,1.4,-8.0,1.7,3.4,8.3,92.6*
CCC(=O)N/C(N)=N/c1nc(C)c2cc(C)c(C)cc2n1,38.2*,x,4.3,53.0*,x,10.9
O=c1[nH]c(CN2CCN(c3ccccc3O)CC2)nc2scc(-c3ccccc3Cl)c12,3.8,x,2.1,1.6,x,-0.4
CCOc1cc(C)c(Cl)cc1S(=O)(=O)NCc1ccc2c(c1)OCO2,-0.7,-5.7,5.8,1.9,34.8*,3.9
N#Cc1c(NC(=O)c2ccccc2)sc2c1CCC2,37.2*,-109.3,13.6,27.8*,33.1*,x
Cc1ccc2nc(/C(C#N)=C/c3cn[nH]c3-c3ccc(F)cc3)[nH]c2c1,-1.8,17.5,15.7,-2.6,35.8*,100.2*
Clc1ccc2c(c1)C(N1CCNCC1)Cc1ccccc1S2 (centres undefined),7.8,4.1,12.0,8.1,67.2,-5.8
O=C(c1ccccc1)C1C(c2ccccc2)C1[N+](=O)[O-] (centres undefined),9.5,x,12.1,-9.1,x,-0.4
CCOc1cc(S(=O)(=O)n2cnc(C)c2)ccc1Cl,1.9,4.0,2.7,2.0,4.0,0.9
O=C(CN1C(=O)CCC1=O)c1ccc(-c2ccccc2)cc1,-2.4,-28.2,-6.0,2.8,1.9,0.1
CC(=O)c1cn(CC(=O)Nc2ccc(C)cc2C)c2ccccc12,25.2*,13.5,2.3,38.8*,3.9,-2.1
Oc1ccc(CN2CCN(c3ccccc3)CC2)c2cccnc12,-0.4,-7.2,0.3,5.3,4.7,-0.8
N#CC1=C(SCC(=O)Nc2nccs2)NC(=O)CC1c1ccccc1 (centres undefined),3.9,-9.6,1.3,6.7,40.4*,x
CC(C)c1ccc(/C=N/NC(=O)c2ccccc2Cl)cc1,23.3,61.4*,21.0,4.6,23.5*,-1.0
COc1ccc(/C=N/NC(=O)c2ccc3ccccc3c2)cc1OS(=O)(=O)c1ccc(NC(C)=O)cc1,4.7,71.5*,4.0,0.5,4.5,108.9*
COc1ccc(-c2c/c(=N\c3nc(-c4ccccc4)c(C)s3)c3ccccc3o2)cc1O,-6.9,-0.8,-5.1,0.4,7.0,164.6*
CCC(COC)NCc1cn(-c2ccc(OC)cc2)nc1-c1cccc(F)c1 (centres undefined),-1.2,10.6,-4.2,4.2,3.3,-0.2
COc1ccc(NC(=O)Cn2nnc(C(=O)NCc3ccc4c(c3)OCO4)c2N)cc1,-2.2,9.8,-18.3,2.5,0.7,0.1
COc1ccc(NC(=O)Cn2nnc(-c3ccccc3NS(=O)(=O)c3ccc(OC)cc3)n2)cc1,77.8*,89.2*,45.7*,66.2*,5.8,x
Cc1ccc([N+](=O)[O-])cc1NC(=O)c1ccccc1,-1.2,0.1,-9.7,2.9,1.0,-1.3
CC(C)NC(=O)c1cc(-c2cccs2)nc2ccccc12,x,x,-4.7,x,x,x
C=CCn1c(SCc2nc3ccccc3c(=O)[nH]2)nc2ccccc2c1=O,-1.2,-0.3,-0.4,2.3,3.0,2.9
SMILES,Ba/F3 V617F tox,APP transl inh,IEC-6 cytotox,BaF3 tox,MT stabilizer,b-catenin transl
FC(F)Sc1ccc(-n2cc(-c3ccc(Cl)cc3)[n+]3c2CCC3)cc1,24.6*,4.5,2.2,36.5*,2.2,-0.3
COc1ccc(-c2onc3ccc(Br)cc23)cc1,-0.2,-22.1,-4.2,5.5,2.2,0.3
O=C(N/N=C/c1ccc(Cl)cc1Cl)Nc1ccccc1,-4.8,-10.3,-6.7,-0.5,18.9*,9.6
Cc1ccccc1C(=O)N1CCN(c2ccccn2)CC1,-1.2,-7.2,1.6,3.4,3.5,-5.6
COc1ccc(/C=N/NC(N)=S)cc1OC(=O)c1cccc2ccccc12,3.8,-19.0,14.1,4.1,35.3*,x
COc1ccc(CC(=O)Nc2ccc(-c3cn4ccccc4n3)cc2)cc1,-2.7,58.3*,4.9,2.6,1.3,-4.1
Fc1cccc2sc(N3CCCC3)nc12,5.6,-35.7,-2.0,9.4,4.0,-2.1
CC(Oc1cccc2c1OC(C)(C)C2)C(=O)O (centres undefined),0.3,66.9*,-0.1,-0.5,2.6,0.6
Cc1[nH]c2ccccc2c1-c1nc2ccccc2[nH]1,11.0,7.4,4.4,29.7*,3.9,-1.2
CCCNc1nc2c(c(=O)n(C)c(=O)n2C)n1Cc1cccc(C)c1,42.4*,-7.8,3.6,44.8*,2.6,-3.9
CCCNc1nc2c(c(=O)n(C)c(=O)n2C)n1CCc1ccccc1,-1.4,-7.1,-0.1,3.3,5.4,0.8
COC(=O)CS(=O)(=O)c1nnc([C@H](Cc2ccccc2)NC(=O)OC(C)(C)C)o1,-2.6,22.9,1.2,1.2,2.1,-0.5
Cc1ccc(C(=O)NC(=S)N2CCN(C)CC2)cc1,-2.9,51.6*,5.8,1.6,1.4,1.9
CC(C)(C)NC(=S)N/N=C/c1c(Cl)cccc1Cl,0.8,x,-3.3,-3.5,x,2.9
COc1cccc(C(=O)Nc2ncc3c(n2)CC(c2ccc(OC)cc2OC)CC3=O)c1 (centres undefined),-0.9,17.8,19.9,5.2,67.0,72.6*
CCCn1c2ccccc2c2nnc(SCCN3CCOCC3)nc21,x,x,-5.1,x,x,x
O=C(NCC1CCCO1)c1cc(-c2ccc(F)cc2)no1 (centres undefined),x,x,-5.0,x,x,x
CCC1=Nc2cc(C(=O)NCCN3CCOCC3)ccc2Sc2ccc(C)cc21,x,x,4.5,x,x,x
CC(C)Cc1ccc(C(=O)NCCOc2ccccc2)o1,x,x,-11.3,x,x,x
O=C(N/N=C/c1cccnc1)c1cc(-c2ccccc2OCc2ccccc2)n[nH]1,-0.1,x,8.7,2.6,x,6.0
CCn1c(C)nc2cc(NC(=O)Nc3cccc(C(C)=O)c3)ccc21,x,x,-0.5,x,x,x
CCC(O)C1CCN(C(=O)c2cc(COc3ccc4ncccc4c3)on2)CC1 (centres undefined),47.5*,4.0,13.7,67.6*,1.5,1.3
C/C(Cl)=C\Cn1c(O)c(N=NC(N)=S)c2cc(Br)ccc21,3.8,30.6,30.3*,3.8,2.9,-0.5
